Screening results as filed in PubChem.
Most compounds without a hit are left out; they make up all but 4% or so of the library.
CHO parental Ca: ATP-evoked calcium signal inhibitors, parental CHO, primary screen, counter-screen for OX1R antagonist project, cell-based, fluorescence, Fluo-8 calcium dye; parental CHO-K1, ATP-induced calcium, Fluo-8 fluorescence; inhibition, % at 5.6 µM; hit rate 0.63% among 330,000;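 active means inhibition above that plate's mean sample inhibition plus 3 SD, cut at about 26% in these data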;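 further: 0% = ATP-challenged DMSO wells and 100% = DMSO wells without ATP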
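Test system: untransfected parental CHO cell line. Compound: one dose, 5.6 µM nominal. Detection: intracellular calcium via Fluo-8 no-wash fluorescent dye. Measure: % inhibition. Benchmarks: ATP-challenged DMSO wells low, unchallenged DMSO wells high.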
OX1R antag-1: antagonists of human orexin 1 receptor (OX1R). OX1R-expressing cells, FRET antagonist read-out. Orexin/Hypocretin receptor type 1 (Homo sapiens), O43613. hit rate 1.8% among 330,000. inhibition, % at 6.6 µM; in the data active means inhibition mostly above about 38%, no sharp cut-off; inactive means mostly below about 40%;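 further: 0% = agonist challenge alone and 100% = reference antagonist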
TAAR1 ag: human TAAR1 agonists, primary screen, Fluo-8 calcium fluorescence, CHO RD-HGA16 cells | hit rate 0.99% among 360,000 | activation, % at 3 µM | AID 624467, 2012 | vehicle wells 0%, saturating PEA agonist 100% | Trace amine-associated receptor 1 (Homo sapiens), Q96RJ0;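 active means activation above the mean activation of all test compounds in the run plus 3 SD, cut at about 38% in these data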
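Test system: RD-HGA16 (CHO) cells co-expressing Gα16 and hTAAR1 | Doses: Single dose, 3 µM | Schedule: 17-24 h seeding, 75 min 37 °C dye, 30 min RT | Evaluation: % activation from peak over basal fluorescence ratio, DMSO-to-PEA scaled | Technique: Kinetic Fluo-8 calcium fluorescence | Benchmarks: Low control DMSO, high control PEA (EC100)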
NTR1 agonist: agonists of human NTR1, primary screen, imaging, U2OS cells, beta-arrestin-GFP, high content | Neurotensin receptor type 1 (Homo sapiens), P30989 | NTR1-U2OS beta-arrestin-GFP spot imaging, agonist mode | activation, % at 20 µM | hit rate 0.17% among 330,000 | AID 493036, 2011;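 active means activation at or above 40% of the spot to cytoplasm intensity ratio, with at least 20 cells analyzed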;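 further: 0% = DMSO without peptide and 100% = 100 nM NTR1 peptide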
Target sequence (P30989 whole entry, looked up): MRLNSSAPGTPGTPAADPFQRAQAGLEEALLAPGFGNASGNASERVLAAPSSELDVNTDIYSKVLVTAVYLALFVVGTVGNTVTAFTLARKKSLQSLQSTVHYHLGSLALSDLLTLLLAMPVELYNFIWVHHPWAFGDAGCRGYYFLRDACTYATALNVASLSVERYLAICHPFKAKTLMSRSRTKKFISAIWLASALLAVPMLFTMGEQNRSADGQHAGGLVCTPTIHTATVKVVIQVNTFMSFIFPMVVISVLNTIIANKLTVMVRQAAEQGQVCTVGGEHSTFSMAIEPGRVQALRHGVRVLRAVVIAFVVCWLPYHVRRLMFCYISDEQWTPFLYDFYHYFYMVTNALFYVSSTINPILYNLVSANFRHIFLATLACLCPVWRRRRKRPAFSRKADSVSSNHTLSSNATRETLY
OX1R antag-2: OX1R (HCRTR1) antagonists, primary screen, fluorescence, CHO/OX1R cells, Fluo-8 calcium, orexin A. Orexin/Hypocretin receptor type 1 (Homo sapiens), O43613. Fluo-8 calcium fluorescence. inhibition, % at 5 µM. hit rate 0.43% among 330,000;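 active means inhibition above its plate's threshold, mean inhibition of all tested compounds on the plate plus 3 SD, cut at about 37% in these data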;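 further: 0% = orexin A challenge wells and 100% = SB-334867-A antagonist wells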
TAAR1 antag: human TAAR1 antagonists, primary screen, Fluo-8 calcium fluorescence, CHO RD-HGA16 cells; Trace amine-associated receptor 1 (Homo sapiens), Q96RJ0; antagonist; inhibition, % at 3 µM; hit rate 1.5% among 360,000; AID 624466, 2012;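 active means inhibition above a per-plate cutoff, the mean inhibition of test compounds on that plate plus 3 SD, cut at about 49% in these data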;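 further: 0% = DMSO plus EC80 beta-PEA response and 100% = DMSO alone without agonist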
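Material: CHO RD-HGA16 cells bearing hTAAR1; compound dosing: one-point dosing, 3 µM nominal final; schedule: dye loading 75 min at 37 °C, then 30 min room temperature; measured by: calcium fluorescence with Fluo-8; control set: vehicle and agonist controls; replication: n of 1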
TAAR1 ag conf: human TAAR1 agonists, retest of hits, confirmation, Fluo-8 calcium fluorescence, CHO RD-HGA16 cells. scaled: DMSO 0%, maximal phenethylamine 100%. AID 651783, 2012. activation, % at 3 µM. hit rate 82% among 2,400. shares compounds with TAAR1 ag;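 active means activation above a cutoff set at the run's mean compound activation plus 3 SD, cut at about 39% in these data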
Ga16 nonsel ag: nonselective calcium mobilization agonists, CHO-Ga16 cells, counter-screen for hTAAR1 agonist project, cell-based, fluorescence, CHO-Ga16 parental line; shares compounds with TAAR1 ag; Fluo-8 calcium fluorescence; normalized to maximal ATP response, DMSO zero; activation, % at 3 µM; hit rate 50% among 2,400;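 active means activation above the run cutoff, the mean activation over all tested wells plus 3 SD, cut at about 12% in these data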;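 further: 0% = DMSO wells and 100% = maximal ATP response on the peak over basal ratio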
TAAR1 desens: TAAR1 desensitization by agonist hits, confirmation, counter-screen for TAAR1 agonist project, cell-based, fluorescence, tachyphylaxis | AID 651951, 2012 | hit rate 46% among 2,400 | CHO RD-HGA16 hTAAR1, Fluo-8 calcium, beta-PEA response inhibition | inhibition, % at 3 µM | shares compounds with TAAR1 ag;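 active means inhibition above the run cutoff, the mean inhibition of all test compounds plus 3 SD, cut at about 49% in these data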;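 further: beta-PEA stimulus applied at its EC80; loss of beta-PEA calcium signal after compound pretreatment read as receptor desensitization; 0% = DMSO with beta-PEA at EC80 and 100% = DMSO alone without agonist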
Ga16 nonsel ant: inhibition of ATP-evoked calcium response in CHO-Ga16 cells, counter-screen for TAAR1 agonist project, cell-based, fluorescence; shares compounds with TAAR1 ag; hit rate 39% among 2,400; AID 651952, 2012; CHO-Ga16 ATP-induced calcium, Fluo-8 fluorescence; inhibition, % at 3 µM;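 active means inhibition above the plate's mean compound inhibition plus 3 SD, computed per plate, cut at about 22% in these data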;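 further: 0% = EC80 ATP with DMSO and 100% = DMSO wells without ATP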
The depositor's hits bear a star.

`COc1ccccc1CCNC(=O)C(=O)NCC1CCCN1S(=O)(=O)c1ccccc1` (stereo unspecified) gave CHO parental Ca -33, OX1R antag-1 49*, TAAR1 ag 49*, NTR1 agonist 3, OX1R antag-2 20, TAAR1 antag 59*, TAAR1 ag conf 72*, Ga16 nonsel ag 8, TAAR1 desens 65* and Ga16 nonsel ant 31*.
For COc1ccnc(Oc2ccc(F)cc2)c1C(=O)N/C=N/OCc1ccccc1 the results were CHO parental Ca -15, OX1R antag-1 19, TAAR1 ag 10, NTR1 agonist 1, OX1R antag-2 3 and TAAR1 antag 10.
For CN(C)c1nc(OCCNC(=O)Nc2ccccc2)nc(N2CCOCC2)n1 the results were TAAR1 ag 3, NTR1 agonist 0 and TAAR1 antag 0.
Screening Cc1ccc(Nc2cc(C)c3c(O)cccc3n2)cc1C returned CHO parental Ca 14, OX1R antag-1 4, TAAR1 ag 98*, NTR1 agonist 22, OX1R antag-2 10, TAAR1 antag 54*, TAAR1 ag conf 96*, Ga16 nonsel ag 28*, TAAR1 desens 87* and Ga16 nonsel ant 25*.
For O=C(N[C@H](C(=O)N1CCC[C@H]1C(=O)NC1CCCC1)C1CCCCC1)c1ccccc1 the results were TAAR1 ag 1 and TAAR1 antag 3.
O=C(Nc1ccn(Cc2c(F)c(F)c(F)c(F)c2F)n1)c1ccc(COc2ccccc2Cl)cc1 was read as CHO parental Ca 1, OX1R antag-1 10, TAAR1 ag 11, NTR1 agonist -1, OX1R antag-2 3 and TAAR1 antag 39.
`CN1C(=O)C2CN(CCc3ccccc3)CNC2N(C)C1=O` (stereo unspecified) gave CHO parental Ca -10, OX1R antag-1 6, NTR1 agonist 0, OX1R antag-2 -9, Ga16 nonsel ag 0 and Ga16 nonsel ant -3.
`O=C(NCCc1ccccc1)c1cnc2n(c1=O)CCS2` gave CHO parental Ca -7, OX1R antag-1 15, NTR1 agonist 2, OX1R antag-2 -5, Ga16 nonsel ag 5 and Ga16 nonsel ant 2.
O=C1CNC(=S)N1Cc1cccc(Cl)c1 was read as CHO parental Ca -13, OX1R antag-1 -2, TAAR1 ag 2, NTR1 agonist -1, OX1R antag-2 -13 and TAAR1 antag -12.
Screening N#Cc1ccc2nc(-c3ccc(CN4CCC5(CC4)CNc4ccccc45)cc3)c(-c3ccccc3)nc2c1 returned TAAR1 ag 0 and TAAR1 antag 19.
